The source made the active and inactive calls. The calls are words filed in the database; no cut-off is given here.
Experiments:
[1] = test system: MCF7; assay: Inhibition of cell proliferation in MCF7 mp53 cells in presence of 6.5 Gy [60Co]-induced DNA damage; assay type: functional, cell-based; conditions: Homo sapiens
In short: (§1)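 MCF-7 mp53 cells seeded at 1000 cells/well and grown overnight. Compound applied over a concentration range for 24 h (DMSO ≤1% final), then irradiated with 0 or 6.5 Gy. Compound removed 24 h later and cells grown in fresh medium until untreated cells neared confluence (typically 4-6 days). Proliferation read by MTT, 2 h at 37 °C, SDS/DMF solubilisation, absorbance 570 nm. IC50 reported.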

[2] = test system: MCF7; assay: Inhibition of cell proliferation in MCF7 mp53 cells in absence of 6.5 Gy [60Co]-induced DNA damage; assay type: functional, cell-based; conditions: Homo sapiens; in short: as §1
[3] = test system: MCF7; assay: Inhibition of 6.5 Gy [60Co]-induced G2 DNA damage check point in MCF7 mp53 cells at >10 uM; assay type: functional, cell-based; conditions: Homo sapiens
In short: (§2)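 MCF-7 mp53 cells seeded at 2 × 10^5 cells/dish, cultured 24 h, then given 6.5 Gy (60Co, 1.2 Gy/min). Sixteen hours later (90% in G2), compound added with 100 ng/mL nocodazole for 8 h. Cells fixed in 70% EtOH, stained with mitosis-specific antibody GF-7 and propidium iodide. 20 000 events per sample read by flow cytometry as % cells escaping G2 arrest. DMSO carrier control.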

[4] = test system: MCF7; assay: Inhibition of 6.5 Gy [60Co]-induced G2 DNA damage check point in MCF7 mp53 cells; assay type: functional, cell-based; conditions: Homo sapiens; in short: as §2
[5] = test system: MCF7; assay: Inhibition of 6.5 Gy [60Co]-induced G2 DNA damage check point in MCF7 mp53 cells at 10 uM; assay type: functional, Homo sapiens; design: scale not given: the % may be the effect or the level left; in short: as §2
[6] = target: T1, Serine/threonine-protein kinase Chk1 (Homo sapiens) (UniProt O14757); assay: Inhibition of Chk1
T1 sequence (whole entry): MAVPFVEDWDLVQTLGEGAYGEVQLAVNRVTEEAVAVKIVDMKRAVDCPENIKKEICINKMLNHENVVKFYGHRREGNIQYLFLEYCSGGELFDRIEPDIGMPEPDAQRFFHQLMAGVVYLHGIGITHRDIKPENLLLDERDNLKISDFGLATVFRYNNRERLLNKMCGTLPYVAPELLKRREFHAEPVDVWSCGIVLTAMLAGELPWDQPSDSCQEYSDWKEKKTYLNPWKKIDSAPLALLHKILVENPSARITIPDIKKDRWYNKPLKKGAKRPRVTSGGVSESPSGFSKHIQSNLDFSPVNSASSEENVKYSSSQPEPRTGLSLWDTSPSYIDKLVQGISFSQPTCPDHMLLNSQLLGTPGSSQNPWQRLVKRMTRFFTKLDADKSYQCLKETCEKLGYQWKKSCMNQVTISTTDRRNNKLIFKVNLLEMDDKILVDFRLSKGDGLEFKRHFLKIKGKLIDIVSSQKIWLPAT

[7] = test system: MCF7; assay: Inhibition of 6.5 Gy [60Co]-induced G2 DNA damage check point in MCF7 mp53 cells at 50 uM; assay type: functional, Homo sapiens; design: scale not given: the % may be the effect or the level left; in short: as §2

| Structure (SMILES) | IC50 [1] [µM] | IC50 [2] [µM] | Activity [3] | Activity [4] | Activity [5] [%] | Activity [6] | Activity [7] [%] |
| --- | --- | --- | --- | --- | --- | --- | --- |
| COc1cc2c(cc1O)CC[n+]1cc3cc(OC)c(OC)cc3cc1-2 [DEHYDRODISCRETINE] | 7 | 25 | inactive | inactive | – | – | – |
| O=C1NC(=O)c2c1c1c3ccccc3[nH]c1n1cncc21 [ISOGRANULATIMIDE] | – | – | – | – | 35 | – | – |
| CN1CCc2cc3c(c4c2[C@H]1[C@@H](O)c1ccccc1-4)OCO3 [OLIVEROLINE] | 20 | 45 | Active | Dose-dependent effect | – | inactive | 35 |
| COc1cc2c(cc1OC)-c1cc3cc(OC)c(OC)cc3c[n+]1CC2 [PSEUDOPALMATINE] | 80 | 250 | inactive | inactive | – | – | – |
